Drawing on ChEMBL document CHEMBL1629439, “High-throughput identification of antibacterials against methicillin-resistant Staphylococcus aureus (MRSA) and the transglycosylase” (Bioorg Med Chem, 2010), this text covers MIC for nine compounds.

Test [1] deals with Staphylococcus aureus. The experiment in a line: Antimicrobial activity against Staphylococcus aureus ATCC 29213 after 18 to 24 hrs by alamar blue assay. In general terms: The colour change of resazurin is a common sign of viable cells or microbes.
The test system of test [2] is Stenotrophomonas maltophilia. Kind of test: Antimicrobial activity against Stenotrophomonas maltophilia ATCC 13637 after 18 to 24 hrs by alamar blue assay. Particulars: Stenotrophomonas maltophilia, ATCC 13637; read-out: MIC. It counts as functional. The procedure, abridged:
(§1)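 Broth microdilution per NCCLS in Mueller-Hinton broth, 8-point twofold dilutions, 384-well format. Exponential-phase cells at 5 × 10^5 cells/ml incubated with compound 18–24 h at 37 °C, then 20% Alamar blue added and fluorescence read. MIC90 taken as the lowest concentration preventing at least 90% bacterial growth.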

The subject of test [3] is Staphylococcus aureus. The experiment in a line: Antimicrobial activity against methicillin-resistant Staphylococcus aureus isolate NTUH4722 after 18 to 24 hrs by alamar blue assay. It counts as functional. Summed up: (§2)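 Broth microdilution per NCCLS standard, Mueller-Hinton broth, 8-point twofold dilutions; exponentially growing cells at 5 10^5 cells/ml with compound, 18–24 h at 37 C; 20% Alamar blue added, fluorescence read; MIC90 taken as lowest concentration preventing at least 90% growth.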

For test [4], the system named is Escherichia coli. Kind of test: Antimicrobial activity against Escherichia coli ATCC […] after 18 to 24 hrs by alamar blue assay. The class given is functional. Particulars: Escherichia coli; read-out: MIC. The procedure, abridged: as §1
The subject of test [5] is Mycolicibacterium smegmatis. The experiment in a line: Antimicrobial activity against Mycobacterium smegmatis BCRC 11565 after 18 to 24 hrs by alamar blue assay. The class given is functional. Particulars: Mycolicibacterium smegmatis, BCRC 11565; read-out: MIC. Summed up:
as §1

Test [6] has as its system Serratia marcescens. The experiment in a line: Antimicrobial activity against Serratia marcescens ATCC 14756 after 18 to 24 hrs by alamar blue assay. It counts as functional. Particulars: Serratia marcescens, ATCC 14756; read-out: MIC. The procedure, abridged: as §1
For test [7], the system named is Staphylococcus aureus. The experiment in a line: Antimicrobial activity against oxacillin- and methicillin-resistant Staphylococcus aureus isolate Sa-OXA-R2 after 18 to 24 hrs by alamar blue assay. It counts as functional. The procedure, abridged: as §2
Test [8] concerns Acinetobacter baumannii. Kind of test: Antimicrobial activity against Acinetobacter baumannii ATCC 49139 after 18 to 24 hrs by alamar blue assay. It counts as functional. Particulars: Acinetobacter baumannii, ATCC 49139; read-out: MIC. Summed up:
as §1

Test [9] has as its system Pseudomonas aeruginosa. Kind of test: Antimicrobial activity against Pseudomonas aeruginosa ATCC 25619 after 18 to 24 hrs by alamar blue assay. It counts as functional. Particulars: Pseudomonas aeruginosa, ATCC 25619; read-out: MIC. The procedure, abridged:
as §1

In test [10] the test system is Bacillus subtilis. The experiment in a line: Antimicrobial activity against Bacillus subtilis ATCC 23857 after 18 to 24 hrs by alamar blue assay. It counts as functional. Summed up:
as §1

In test [11] the test system is Staphylococcus aureus. The experiment in a line: Antimicrobial activity against methicillin-resistant Staphylococcus aureus ATCC 33592 after 18 to 24 hrs by alamar blue assay. It counts as functional. Particulars: Staphylococcus aureus, ATCC 33592; read-out: MIC. Summed up:
as §2

A word on the MIC: it is the smallest concentration in the dilution series that meets the test's criterion for growth inhibition.

Converted amounts (≈) assume the structure as drawn. Bounds are passed on as bounds.

In the case of `O=C(Nc1nnc(-c2ccc(Br)cc2)o1)c1cccc(C(F)(F)F)c1`, the MIC was 1 µg/mL (≈ 2.43 µM) in [1]; greater than 256 µg/mL in test [2]; 0.5 µg/mL (≈ 1.21 µM) in test [3]; greater than 256 µg/mL in test [4]; 0.5 µg/mL (≈ 1.21 µM) in test [5]; greater than 256 µg/mL in [6]. The minimal inhibitory concentration (MIC) in test [7] is 0.125 µg/mL (≈ 0.303 µM); in test [8] it was greater than 256 µg/mL; in test [9], greater than 256 µg/mL; in test [10] it was 0.5 µg/mL (≈ 1.21 µM); in test [11], 1 µg/mL (≈ 2.43 µM).

On to `Cc1c(CCC(=O)O)c(=O)oc2c(C)c3occ(-c4ccc(Br)cc4)c3cc12`, for which the MIC in test [1] is 0.5 µg/mL (≈ 1.13 µM); in test [2] it was greater than 256 µg/mL; in [3], 0.5 µg/mL (≈ 1.13 µM); in test [4], greater than 256 µg/mL; in test [5], 1 µg/mL (≈ 2.27 µM); in test [6] it was greater than 256 µg/mL. The MIC in test [7] is 1 µg/mL (≈ 2.27 µM); in test [8], greater than 256 µg/mL; in test [9], greater than 256 µg/mL; in test [10], greater than 64 µg/mL; in test [11], 1 µg/mL (≈ 2.27 µM).

As for `CCOc1ccc2nc(NC(=O)c3ccc([N+](=O)[O-])o3)sc2c1`, the MIC in [1] came to 2 µg/mL (≈ 6 µM); in test [2], 32 µg/mL (≈ 96 µM); in test [3], 16 µg/mL (≈ 48 µM); in [4], 256 µg/mL (≈ 768 µM); in test [5], 0.5 µg/mL (≈ 1.5 µM); in test [6], 32 µg/mL (≈ 96 µM). The MIC in test [7] is 16 µg/mL (≈ 48 µM); in test [8] it was 12 µg/mL (≈ 36 µM); in [9], 128 µg/mL (≈ 384 µM); in test [10] it was 0.06 µg/mL (≈ 0.18 µM); in test [11] it was 4 µg/mL (≈ 12 µM).

As to `COC(=O)c1c(NC(=O)c2ccc([N+](=O)[O-])o2)sc2c1CC(C)(C)NC2(C)C`, the minimum inhibitory concentration (MIC) worked out at 2 µg/mL (≈ 4.91 µM) in test [1]; 32 µg/mL (≈ 78.5 µM) in test [2]; 4 µg/mL (≈ 9.82 µM) in test [3]; 256 µg/mL (≈ 628 µM) in test [4]; 0.5 µg/mL (≈ 1.23 µM) in test [5]; 32 µg/mL (≈ 78.5 µM) in [6]. In addition, the MIC in test [7] amounted to 2 µg/mL (≈ 4.91 µM); in test [8] it was 12 µg/mL (≈ 29.5 µM); in test [9], 128 µg/mL (≈ 314 µM); in [10], 0.06 µg/mL (≈ 0.147 µM); in [11], 2 µg/mL (≈ 4.91 µM).

For the compound `Cc1c(CC(=O)N2CCC(C(=O)O)(c3ccccc3)CC2)c(=O)oc2c(C)c3occ(-c4ccc(Cl)cc4)c3cc12`, the MIC is 2.5 µg/mL (≈ 4.39 µM) in [1]; greater than 256 µg/mL in test [2]; 2.5 µg/mL (≈ 4.39 µM) in test [3]; greater than 256 µg/mL in [4]; 1 µg/mL (≈ 1.75 µM) in [5]; greater than 256 µg/mL in test [6]. In addition, the minimum inhibitory concentration (MIC) is 2.5 µg/mL (≈ 4.39 µM) in test [7]; greater than 256 µg/mL in test [8]; greater than 256 µg/mL in test [9]; greater than 64 µg/mL in test [10]; 2.5 µg/mL (≈ 4.39 µM) in test [11].

In the case of `CCN1C(=O)/C(=C/c2ccc([N+](=O)[O-])o2)SC1=S`, the MIC in test [1] was 0.5 µg/mL (≈ 1.76 µM); in test [2] it was greater than 256 µg/mL; in test [3], 0.125 µg/mL (≈ 0.44 µM); in [4], 16 µg/mL (≈ 56.3 µM); in [5] it was 1 µg/mL (≈ 3.52 µM); in test [6], greater than 256 µg/mL. Moreover, the minimum inhibitory concentration (MIC) in test [7] was 0.25 µg/mL (≈ 0.879 µM); in test [8], greater than 256 µg/mL; in test [9] it was 2 µg/mL (≈ 7.03 µM); in test [10] it was less than 0.03 µg/mL; in test [11] it was 0.5 µg/mL (≈ 1.76 µM).

Consider `O=C(Nc1cccc(Cl)c1)c1cc(Br)cc(Br)c1O`, for which the MIC in [1] is 2 µg/mL (≈ 4.93 µM); in test [2] it was 16 µg/mL (≈ 39.5 µM); in test [3] it was 2 µg/mL (≈ 4.93 µM); in test [4], 8 µg/mL (≈ 19.7 µM); in [5] it was 0.5 µg/mL (≈ 1.23 µM); in test [6] it was 16 µg/mL (≈ 39.5 µM). Moreover, the MIC was 8 µg/mL (≈ 19.7 µM) in test [7]; 16 µg/mL (≈ 39.5 µM) in test [8]; 16 µg/mL (≈ 39.5 µM) in [9]; less than 0.03 µg/mL in test [10]; 2 µg/mL (≈ 4.93 µM) in [11].

For the compound `O=C(Nc1nnc(-c2ccc(F)cc2)o1)c1cccc(Br)c1`, the MIC is 2 µg/mL (≈ 5.52 µM) in test [1]; greater than 256 µg/mL in test [2]; 1 µg/mL (≈ 2.76 µM) in test [3]; greater than 256 µg/mL in test [4]; 0.5 µg/mL (≈ 1.38 µM) in test [5]; greater than 256 µg/mL in test [6]. Moreover, the MIC was 1 µg/mL (≈ 2.76 µM) in [7]; greater than 256 µg/mL in [8]; greater than 256 µg/mL in [9]; 0.5 µg/mL (≈ 1.38 µM) in test [10]; 0.5 µg/mL (≈ 1.38 µM) in test [11].

Regarding `O=C(Nc1nnc(-c2ccc(F)cc2)o1)c1ccc(Cl)s1`, the MIC in [1] is 1.2 µg/mL (≈ 3.71 µM); in test [2], greater than 256 µg/mL; in test [3], 1.2 µg/mL (≈ 3.71 µM); in test [4], greater than 256 µg/mL; in [5], 0.5 µg/mL (≈ 1.54 µM); in [6], greater than 256 µg/mL. Also, the MIC was 1.2 µg/mL (≈ 3.71 µM) in [7]; greater than 256 µg/mL in [8]; greater than 256 µg/mL in [9]; 0.5 µg/mL (≈ 1.54 µM) in test [10]; 1.2 µg/mL (≈ 3.71 µM) in test [11].
